Source: PubChem BioAssay
This is one part of a sample in which hits are shown more often than they occur.
XBP1 UPR activ – adaptive UPR (XBP1) activation; CHO-XBP1 luciferase reporter, IRE1-XBP1 UPR activation, luminescence; percent of tunicamycin response, DMSO as zero; activation, % at 20 µM; 330,000 compounds, 0.33% hits; AID 463104;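 active = versus positive control, 20 µM dose yields 30% or more activation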;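 note: 100% = tunicamycin at 10 µg/mL and 0% = DMSO only wells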
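Material: CHO cell line with stable XBP1 luciferase reporter; schedule: 16-18 h cell attachment at 37 °C, then 6 h compound exposure; signal: glow luminescence from Steady-Glo reagent; medium: serum-containing F12 medium, 10% FBS; benchmarks: tunicamycin 10 µg/mL and vehicle-only wells; read-out: percent activation relative to tunicamycin reference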
UPR CHOP act – apoptotic UPR (CHOP) activation | activation, % at 10 µM | AID 449763 | 330,000 compounds, 0.34% hits | CHO-CHOP luciferase reporter, luminescence; percent of tunicamycin response over DMSO baseline;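 active = at 10 µM dose, activation of 40% or more, normalized to positive control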;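 note: 100% = tunicamycin at 10 µg/mL and 0% = DMSO alone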
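assay system = CHO CHOP reporter cells | amount = 500 CHO-CHOP cells per well | buffer or medium = F12 with 10% FBS | incubation = 16-18 h cell attachment, then 6 h compound exposure, 37 °C | detection = luminescence read with Steady-Glo | read-out = percent activation relative to tunicamycin control | controls = tunicamycin high control, DMSO low control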
PvdQ acylase – blocks Pseudomonas aeruginosa PvdQ acylase activity; purified PvdQ acylase, fluorescence plate reader; 340,000 compounds, 0.063% hits; inhibition, % at 10 µM; in the data active = inhibition above about 30%, passing the limit was not always enough;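 note: 0% = vehicle neutral wells and 100% = reference inhibitor wells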
CHOP inhibitor – inhibitors of CHOP induction in ER stress response | CHO-K1 CHOP-promoter luciferase, tunicamycin-induced, 15-18 h | inhibition, % at 10 µM | 220,000 compounds, 3.8% hits | AID 2732;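 active = compounds that reduced the stress-induced luciferase reporter signal by more than about 70% of percent inhibition, limit read from the data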;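 note: 0% = tunicamycin plus vehicle and 100% = wells without tunicamycin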
UPR XBP1 confirm – confirmation of adaptive unfolded protein response (XBP1) activators | AID 485299 | CHO-XBP1 IRE1-XBP1 luciferase reporter, luminescence | shares compounds with XBP1 UPR activ | activation, % at 20 µM | 1,000 compounds, 63% hits;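 active = reporter signal at least 30% of the positive control's activation in two or more of four replicate wells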;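 note: plate controls were DMSO negative control for no effect and tunicamycin 10 µg/mL positive control for full effect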
* = called active by the depositor; nt = no result shown.

SMILES	XBP1 UPR activ	UPR CHOP act	PvdQ acylase	CHOP inhibitor	UPR XBP1 confirm
CC(C)(C)C(=O)Cn1ncc(Cl)c(Cl)c1=O	nt	nt	5	-68	nt
CC(C)CNC(=S)NC1CCCC1	-1	0	-17	-22	nt
COC(c1ccccc1)(c1ccccc1)C(Oc1nccc(C)n1)C(=O)O (centres undefined)	137*	-1	21	nt	1
COc1ccc(-c2csc(C3=C(O)CN(Cc4ccc(Cl)cc4)C3=N)n2)cc1OC	43*	2	-7	45	134*
CCCCN1C(=O)/C(=C2/Sc3ccc(OC)cc3N2CC)SC1=S	94*	8	-11	nt	49*
COc1ccc(Nc2nc(N)c([N+](=O)[O-])c(NC3CCCCC3)n2)cc1	53*	1	-2	nt	35*
CCCCN(C)S(=O)(=O)c1ccc(C(=O)N=c2sc3cc(NC(C)=O)ccc3n2C)cc1	0	1	12	-20	nt
COc1ccccc1CC(=O)Nc1ccc(-c2noc(COc3ccc(Cl)c(C)c3)n2)cc1	31*	6	-10	-12	8
Brc1ccc(C2=Nn3c(nnc3-c3n[nH]c4c3CCC4)SC2)cc1	37*	1	-14	nt	49*
CN(C)c1ccc(/C=N/NC(=O)CCCO)cc1	0	3	-7	-18	nt
COCCNC(=O)C1CC(c2cccc(F)c2)=NO1 (centres undefined)	31*	-1	2	-9	0
CCC(Sc1nnc2c3ccccc3n(CC)c2n1)C(=O)Nc1sc2c(c1C#N)CCCC2 (centres undefined)	163*	12	2	9	157*
CSc1nc(C(C)C)ccc1CNC(=O)CC(C)c1ccccc1 (centres undefined)	-2	0	-13	nt	nt
CCn1c(SCC(=O)N2CCN(c3ccccc3)CC2)nc2c([nH]c3ccccc32)c1=O	32*	18	-15	nt	30
Cc1nn(CCO)c2ncc(C(=O)c3cc(Cl)ccc3O)cc12	0	1	-11	nt	nt
COc1ccccc1C1NC=C([N+](=O)[O-])C=C1[N+](=O)[O-] (centres undefined)	-4	0	-2	-30	nt
O=C(N/N=C/c1cccnc1)c1cc2ccccc2o1	5	1	10	-8	nt
CNc1nc(Nc2ccc([N+](=O)[O-])cc2)nc(OCC(F)(F)F)n1	122*	-1	-12	nt	3
COc1ccc(-c2cc(C(F)F)n3ncc(C(=O)N4CCc5ccccc5C4)c3n2)cc1	38*	-1	-24	51	73*
Cc1cccc(C)c1OCC(=O)N=Nc1c(O)[nH]c2ccc(Br)cc12	24	1	-13	-10	nt
Cc1cc(C)cc(NC(=O)Cn2c(=O)oc3cc(S(=O)(=O)N4CCC(C)CC4)ccc32)c1	32*	0	-8	72*	1
CCOc1ccc(NCC(=O)Nc2ccc(C)cc2C)cc1	0	1	0	19	nt
N#Cc1ccc(OCC(=O)OCC(=O)NCCC2=CCCCC2)cc1	0	1	-19	-9	nt
CCOC(=O)c1cc(-c2ccc(OC)cc2)nn1-c1ccc(C(=O)O)cc1	4	-1	17	-15	nt
C/C(=N/NC(=O)c1ccc(C)s1)c1cccc(NC(=O)COc2ccc(Cl)cc2C)c1	56*	14	0	18	56*
SMILES	XBP1 UPR activ	UPR CHOP act	PvdQ acylase	CHOP inhibitor	UPR XBP1 confirm
Cc1ccc(Nc2nc3ccc(Cl)cc3n3cnnc23)cc1F	32*	2	11	nt	48*
COc1ccc(C(=O)/C=C/c2cccs2)c(OC(=O)c2cccc([N+](=O)[O-])c2)c1	42*	8	-6	-99	56*
Oc1[nH]c2ccccc2c1N=Nc1nc(Nc2ccccc2)nc(N2CCOCC2)n1	86*	12	-3	19	8
Cc1cc(OCC(=O)Nc2ccccc2C)no1	-2	0	-18	nt	nt
O=C(COC(=O)CSc1ccc(F)cc1)NCCCc1ccccc1	44*	0	-8	nt	0
Cc1ccc(NC(=O)/C(C#N)=C(\N)C(Cl)(Cl)Cl)nc1	30	25	-16	101*	-4
COc1ccc(NC(=O)c2ccc(NC(=O)c3cccs3)cc2)cc1	7	1	-5	nt	nt
COc1cc(/C=C/c2ccc3cccc(O)c3n2)cc(OC)c1OC	77*	339*	-14	nt	1
CSc1ccc(CN2CCCC(CNC(=O)c3ccc(F)cc3)C2)cc1 (centres undefined)	3	-1	-7	16	nt
C[C@@]12C(=O)N(Cc3ccc(F)cc3)CC(=O)N1[C@H]1c3cc(Cl)ccc3OC[C@@H]1[C@@H]2c1ccccc1	1	2	1	nt	nt
COc1ccc(OC)c(-c2nnc3n2N=C(c2ccc(OC)c(OCC4CC4)c2)CS3)c1	32*	1	0	nt	35*
Cc1ccc(CSc2nc3ccccc3cc2C=O)cc1	27	2	-5	-7	nt
O=c1cc(CN2CCN(c3ccc(F)cc3)CC2)c2cc3c(cc2o1)CCCC3	100*	35	-11	-16	96*
COc1ccc(NC(=O)C2CCC(CNS(=O)(=O)c3cccs3)CC2)cc1 (centres undefined)	-3	5	9	8	nt
CCCCNc1c(-c2ccc(SC(C)CC)cc2)nc2cnccn12 (centres undefined)	57*	4	-18	nt	50*
Cc1nc(NC(=O)c2cc3c(C)nn(-c4ccccc4)c3s2)sc1C(=O)Nc1ccccc1	49*	1	-16	-18	54*
O=C(CN1c2ccccc2S(=O)(=O)c2ccccc21)NCc1ccc(F)cc1	-2	1	-8	nt	nt
Cc1cc(NC(=O)/C(C#N)=C/c2ccc(-c3ccc(SC(F)F)cc3)o2)n(-c2ccccc2)n1	37*	36	-9	56	34*
Cc1cc(-c2onc(C)c2C(=O)N/N=C/c2ccccc2)no1	1	-1	-9	11	nt
CCOC(=O)c1c(C)[nH]c(C(=O)OCC(=O)Nc2ccc(OCC)cc2)c1C	-2	5	10	20	nt
COc1ccc2cc1Oc1ccc(cc1)C[C@H]1c3c(cc(OC)c4c3Oc3c(ccc5c3[C@H](C2)N(C)CC5)O4)CCN1C	68*	19	-14	nt	52*
CCOc1ccc(NC(=O)C(Cc2ccccc2)N2C(=O)c3cccc4cccc(c34)C2=O)cc1 (centres undefined)	65*	19	-14	-6	69*
COc1cc2nc(N3CCN(c4cc(C)ccc4C)CC3)nc(N)c2cc1OC	109*	36	-5	nt	62*
Cc1ccc2[nH]c3c(=O)n(CC(=O)N4CC(C)CC(C)C4)ncc3c2c1 (centres undefined)	32*	4	-2	nt	1
COc1cc2c(cc1OC)[C@@H](NC(=O)c1ccc(C(F)(F)F)cc1)[C@H](OCc1ccccc1)C2	36*	1	-7	nt	18
Cc1c(NC(=O)/C(C#N)=C/c2ccc(-c3ccc(Cl)cc3)o2)c(=O)n(-c2ccccc2)n1C	16	4	-2	68	nt
O=C(Nc1ccc([N+](=O)[O-])cc1)c1nc[nH]c1C(=O)NC1CCCCC1	166*	24	-1	57	172*
